Active and inactive are the calls of the source. The calls are words filed in the database; no cut-off is given here.
Legend:
[1] = tested on: Rattus norvegicus; experiment: Analgesic activity in po dosed Sprague-Dawley rat by tail flick assay; format: functional
[2] = tested on: Rattus norvegicus; experiment: Hyperexcitability activity in Long-Evens black-hooded rat assessed as behavioral responses to tactile stimulation at 20 mg/kg, po; format: functional, organism-based; set-up: dose 20 mg/kg
In short: (§1)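 Rats randomly split into groups of four, dosed orally, then held singly in a sound-attenuated room. At 1, 2, 3 and 4 h each was probed with a wooden rod and scored for exaggerated motor reaction, squeaking and biting (maximum 16 per response). Index is the summed score of the three responses divided by the maximum of 48.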

[3] = tested on: Mus musculus; experiment: Antidepressant activity in mouse assessed as potentiation of (+/-)Dopa-induced motor responses at 5 mg/kg, po challenged with Dopa after 4 hrs compound treatment; format: functional, organism-based; set-up: dose 5 mg/kg
[4] = tested on: Rattus norvegicus; experiment: Hyperexcitability activity in Long-Evens black-hooded rat assessed as behavioral responses to tactile stimulation at 80 mg/kg, po; format: functional, organism-based; set-up: dose 80 mg/kg; in short: as §1
[5] = tested on: Felis catus; experiment: Sedative-hypnotic activity in cat assessed as change in total sleep time at 2.5 mg/kg, po after 12 hrs; format: functional
In short: (§2)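 Total sleep time was recorded 12 h after drug, with two or more cats per dose. The value is the change in minutes from paired control experiments; a negative value means decreased sleep.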

[6] = tested on: Rattus norvegicus; experiment: Antipsychotic activity in Long-Evens rat assessed as reduction in methamphetamine-induced hyperactivity at 10 mg/kg, po; format: functional
[7] = tested on: Mus musculus; experiment: Antianxiety activity in albino BALB/cJ mouse assessed as decrease in foot shock-induced fighting behavior at 10 mg/kg, po by tranquilizer activity test; format: functional
[8] = tested on: Felis catus; experiment: Sedative-hypnotic activity in cat assessed as change in total sleep time at 5 mg/kg, po after 12 hrs; format: functional; in short: as §2
[9] = tested on: Canis familiaris; experiment: Antianxiety activity in po dosed beagle-like dog assessed as minimum dose required to produce moderate ataxia; format: functional, Canis lupus familiaris
In short: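 Minimum dose producing ataxia, with two or more dogs per dose.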

[10] = tested on: Felis catus; experiment: Sedative-hypnotic activity in cat assessed as change in total sleep time at 0.5 mg/kg, po after 12 hrs; format: functional; in short: as §2
[11] = tested on: Rattus norvegicus; experiment: Hyperexcitability activity in Long-Evens black-hooded rat assessed as behavioral responses to tactile stimulation at 10 mg/kg, po; format: functional, organism-based; set-up: dose 10 mg/kg; in short: as §1
[12] = tested on: Mus musculus; experiment: Analgesic activity in po dosed mouse assessed as inhibition of acetic acid-induced writhing; format: functional
[13] = tested on: Rattus norvegicus; experiment: Antianxiety activity in Long-Evens rat assessed as decrease in motor activity at 10 mg/kg, po by tranquilizer activity test; format: functional
[14] = tested on: Rattus norvegicus; experiment: Antipsychotic activity in Long-Evens rat assessed as reduction in methamphetamine-induced hyperactivity at 5 mg/kg, po; format: functional
[15] = tested on: Felis catus; experiment: Sedative-hypnotic activity in cat assessed as change in total sleep time at 0.25 mg/kg, po after 12 hrs; format: functional; in short: as §2
[16] = tested on: Rattus norvegicus; experiment: Antianxiety activity in Long-Evens rat assessed as decrease in motor activity at 5 mg/kg, po by tranquilizer activity test; format: functional
[17] = tested on: Felis catus; experiment: Sedative-hypnotic activity in cat assessed as change in total sleep time at 0.1 mg/kg, po after 12 hrs; format: functional; in short: as §2
[18] = tested on: Mus musculus; experiment: Antianxiety activity in albino BALB/cJ mouse assessed as decrease in foot shock-induced fighting behavior at 5 mg/kg, po by tranquilizer activity test; format: functional
[19] = tested on: Rattus norvegicus; experiment: Antipsychotic activity in Long-Evens rat assessed as increase in methamphetamine-induced hyperactivity at 10 mg/kg, po; format: functional
[20] = tested on: Rattus norvegicus; experiment: Antipsychotic activity in Long-Evens rat assessed as increase in methamphetamine-induced hyperactivity at 20 mg/kg, po; format: functional
[21] = tested on: Rattus norvegicus; experiment: Antianxiety activity in Long-Evens rat assessed as decrease in motor activity at 2 mg/kg, po by tranquilizer activity test; format: functional
[22] = tested on: Rattus norvegicus; experiment: Antipsychotic activity in Long-Evens rat assessed as reduction in methamphetamine-induced hyperactivity at 20 mg/kg, po; format: functional
[23] = tested on: Mus musculus; experiment: Increase in foot shock-induced fighting behavior in albino BALB/cJ mouse at 5 mg/kg, po by tranquilizer activity test; format: functional
[24] = tested on: Rattus norvegicus; experiment: Antipsychotic activity in Long-Evens rat assessed as increase in methamphetamine-induced hyperactivity at 5 mg/kg, po; format: functional
[25] = tested on: Felis catus; experiment: Sedative-hypnotic activity in cat assessed as change in total sleep time at 1 mg/kg, po after 12 hrs; format: functional; in short: as §2
[26] = tested on: Rattus norvegicus; experiment: Antianxiety activity in Long-Evens rat assessed as decrease in motor activity at 20 mg/kg, po by tranquilizer activity test; format: functional
[27] = tested on: Rattus norvegicus; experiment: Antipsychotic activity in Long-Evens rat assessed as reduction in methamphetamine-induced hyperactivity at 2 mg/kg, po; format: functional

| SMILES | ED50 [1] [mg/kg] | Activity [3] | inhibition in vivo at 10 mg/kg [6] [%] | inhibition in vivo at 10 mg/kg [7] [%] | Activity [9] [mg/kg] | Activity [11] | ED50 [12] [mg/kg] | inhibition in vivo at 10 mg/kg [13] [%] | inhibition in vivo at 5 mg/kg [14] [%] | inhibition in vivo at 5 mg/kg [16] [%] | other results |
| --- | --- | --- | --- | --- | --- | --- | --- | --- | --- | --- | --- |
| CCCCCC(C)C(C)c1cc(OCC2CC2)c2c(c1)OC(C)(C)c1ccncc1-2 (stereo not drawn) | > 40 | Active | 1 |  |  |  |  |  |  |  | Activity [2]: inactive; Activity [4]: inactive; Time [5]: 105 min |
| COc1cc(C(C)CCCc2ccc(F)cc2)cc2c1-c1cnccc1C(C)(C)O2 (stereo not drawn) | > 40 | Active | 48 | 65 | 10 |  |  |  |  |  | Time [8]: 121 min |
| C#CCN1CCC2=C(C1)c1c(O)cc(C(C)CCCc3ccc(F)cc3)cc1OC2(C)C (stereo not drawn) | 3.7 | Active |  | 47 | 1 | Active | 5.3 | 57 | 25 |  | Time [10]: 99 min |
| CCCCCC(C)C(C)c1cc(O)c2c(c1)OC(C)(C)c1ccncc1-2 (stereo not drawn) | 3.07 | Active |  | 36 | <1 |  | 3.3 |  | 61 | 79 | Time [15]: 193 min; Time [17]: 225 min; inhibition in vivo at 5 mg/kg [18]: 29% |
| CCCCCC(C)C(C)c1cc(OCCCN2CCOCC2)c2c(c1)OC(C)(C)c1ccncc1-2.Cl (stereo not drawn) | > 40 | Active |  |  |  |  |  |  |  |  | Activity [2]: inactive; Activity [4]: inactive; Activity [19]: 13%; Time [8]: -11 min; Activity [20]: 28% |
| CC(CCCc1ccc(F)cc1)c1cc(O)c2c(c1)OC(C)(C)c1cc[n+]([O-])cc1-2 (stereo not drawn) | > 40 | Active |  | 24 |  | inactive | > 10 |  | 16 | 18 |  |
| C#CCN1CCC2=C(C1)c1c(O)cc(C(C)C(C)CCCCC)cc1OC2(C)C (stereo not drawn) | 13.8 | Active |  |  | 1 |  | 4.3 | 51 | 59 |  | Time [17]: 100 min; inhibition in vivo at 5 mg/kg [18]: 48% |
| CCCCCC(C)C(C)c1cc(OC(C)=O)c2c(c1)OC(C)(C)c1ccncc1-2 (stereo not drawn) |  | Active |  | 48 | <5 |  | 3.3 |  | 46 | 86 | inhibition in vivo at 2 mg/kg [21]: 43% |
| C=CCOc1cc(C(C)CCCc2ccc(F)cc2)cc2c1-c1cnccc1C(C)(C)O2 (stereo not drawn) | > 40 | Active | 20 | 17 |  |  |  |  |  |  | inhibition in vivo at 20 mg/kg [22]: 27%; Activity [2]: inactive |
| CCCCCC(C)C(C)c1cc(OC(=O)CCCN2CCCCC2)c2c(c1)OC(C)(C)c1ccncc1-2.Cl (stereo not drawn) |  | Active |  |  |  | Active | 4 | 63 | 40 | 43 | Activity [23]: 3% |
| CCCCCC(C)C(C)c1cc(OC)c2c(c1)OC(C)(C)c1ccncc1-2 (stereo not drawn) | > 200 | Active | 12 | 29 | 2 | inactive | 158 | 37 |  |  | Activity [24]: 15%; Activity [4]: inactive; Time [8]: 102 min; Time [25]: 58 min; inhibition in vivo at 20 mg/kg [26]: 46% |
| CC(CCCc1ccc(F)cc1)c1cc(O)c2c(c1)OC(C)(C)c1ccncc1-2 (stereo not drawn) | 5.7 | Active |  |  |  |  | 7.1 |  | 40 | 34 | inhibition in vivo at 5 mg/kg [18]: 58% |
| CCCCCC(C)C(C)c1cc(O)c2c(c1)OC(C)(C)c1cc[n+]([O-])cc1-2 (stereo not drawn) | > 40 | Active |  | 44 |  | inactive | 8.6 | 40 |  | 14 | Time [10]: 59 min; Activity [24]: 42%; Activity [19]: 12% |
| CCCCCc1cc(O)c2c(c1)OC(C)(C)[C@@H]1CCC(C)=C[C@@H]21 [DRONABINOL] | 27.2 | Active |  |  | 4 |  | 43 | 39 | 15 |  | Time [25]: 29 min; inhibition in vivo at 5 mg/kg [18]: 36% |
| C#CCOc1cc(C(C)C(C)CCCCC)cc2c1-c1cnccc1C(C)(C)O2 (stereo not drawn) | > 40 | Active | 31 | 6 | 2 | inactive | > 40 |  |  | 27 | inhibition in vivo at 20 mg/kg [22]: 42%; Time [8]: 114 min; Time [25]: 82 min |
| CCCCCC(C)C(C)c1cc(OC(=O)OCC)c2c(c1)OC(C)(C)c1ccncc1-2 (stereo not drawn) |  | Active |  | 12 |  |  | 5.2 |  | 66 | 93 | inhibition in vivo at 2 mg/kg [27]: 37% |
| CCCCCC(C)C(C)c1cc(OCCCN2CCCCC2)c2c(c1)OC(C)(C)c1ccncc1-2.Cl (stereo not drawn) | > 40 | Active | 15 |  |  |  |  |  |  |  | Activity [2]: inactive; Activity [4]: inactive; Time [8]: -153 min |

Source: ChEMBL document CHEMBL3272288, “Cannabinoids. Synthesis and central nervous system activity of 8-substituted 10-hydroxy-5,5-dimethyl-5H-[1]benzopyrano[4,3-c]pyridine and derivatives” (1977)
